In brackets after ≈: the same amount, converted by molar mass. Activity calls are given as the source filed them. The rule behind the calls is not given here.
Key:
[1] = species on record: Homo sapiens; test: Inhibition of NF-kappaB in human L428 cells after 2 hrs by luciferase reporter gene assay; type: cell-based
In short: (§1)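 L428 cells stably carrying NF-κB-luciferase reporter (kept in 500 µg/ml G418), 10⁶ per well in 1 ml medium with DMSO solvent and compound (10-50 μg/ml) for 2 h, triplicate wells. Lysates assayed for luciferase, luminescence normalized to Bradford protein. Solvent control = 100%; Nuphar extract positive control; mean and SD of three independent experiments.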

[2] = species on record: Homo sapiens; test: Inhibition of NF-kappaB in human L428 cells at 20 ug/ml after 2 hrs by luciferase reporter gene assay relative to control; type: cell-based; in short: as §1
[3] = species on record: Homo sapiens; test: Inhibition of NF-kappaB in human L428 cells at 50 ug/ml after 2 hrs by luciferase reporter gene assay relative to control; type: cell-based; in short: as §1
[4] = species on record: Homo sapiens; test: Inhibition of NF-kappaB in human L428 cells at 30 ug/ml after 2 hrs by luciferase reporter gene assay relative to control; type: cell-based; in short: as §1
[5] = species on record: Homo sapiens; test: Inhibition of NF-kappaB in human L428 cells at 10 ug/ml after 2 hrs by luciferase reporter gene assay relative to control; type: cell-based; in short: as §1
[6] = species on record: Homo sapiens; test: Inhibition of NF-kappaB in human L428 cells at 40 ug/ml after 2 hrs by luciferase reporter gene assay relative to control; type: cell-based; in short: as §1
[7] = species on record: Homo sapiens; test: Inhibition of IL-1beta-induced NFkappaB activation in human OA chondrocytes at 100 ug/ml after 24 hrs by luciferase reporter gene assay relative to control; type: cell-based
[8] = species on record: Mus musculus; test: Inhibition of LPS-induced NFkappaB activation in mouse RAW264.7 cells at 100 ug/ml after 24 hrs by luciferase reporter gene assay relative to control; type: cell-based
[9] = test system: L-428; test: Inhibition of NFkappaB p50 subunit expression in nuclear fractions of human L428 cells after 2 hrs by Western method; type: functional, cell-based
In short: (§2)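 10 x 10^6 L428 cells per sample exposed 2 h to various concentrations or DMSO. Cytosolic and nuclear fractions prepared by hypotonic lysis, needle shearing and high-salt nuclear extraction. 40 µg protein (Bradford) run on 10% SDS-PAGE, immunoblotted for p50, p65, RelB; β-actin and Lamin B loading controls; ECL detection. At least three independent experiments.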

[10] = test system: L-428; test: Inhibition of NFkappaB p65 subunit expression in nuclear fractions of human L428 cells after 2 hrs by Western method; type: functional, cell-based; in short: as §2
[11] = species on record: Homo sapiens; test: Inhibition of NFkappaB p50 subunit in human L428 cells assessed as depletion of […] subunit from nucleus after 2 hrs by DAPI staining based confocal microscopic method; type: cell-based
In short: (§3)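 L428 cells incubated 2 h at 37 °C with compound at 10 or 30 μg/ml, cytocentrifuged (900 rpm, 5 min), fixed in 8% formalin 20 min. Separate staining with anti-p65 or anti-p50 plus fluorescent secondary antibodies; nuclei stained with DAPI. Nuclear localization imaged by confocal microscopy.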

[12] = test system: A549; test: Cytotoxicity against human A549 cells assessed as reduction in cell viability after 48 hrs by XTT assay; type: functional, cell-based; conditions: A549, 48 h
In short: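 A549 cells (DMEM, 10% heat-inactivated FBS, L-glutamine, Pen-Strep), 3 x 10^4 per well, left 24 h to form monolayer, then exposed to graded concentrations for 48 h in triplicate. XTT added, further 4 h at 37 °C, absorbance at 450 nm. Untreated control = 100% survival; mean and SD of three independent experiments.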

[13] = target: Transcription factor p65 (Homo sapiens) (UniProt Q04206); test: Inhibition of NFkappaB p65 subunit in human L428 cells assessed as depletion of p65 subunit from nucleus after 2 hrs by DAPI staining based confocal microscopic method; type: cell-based; in short: as §3
Sequence of Transcription factor p65 (Homo sapiens) (Q04206 whole entry): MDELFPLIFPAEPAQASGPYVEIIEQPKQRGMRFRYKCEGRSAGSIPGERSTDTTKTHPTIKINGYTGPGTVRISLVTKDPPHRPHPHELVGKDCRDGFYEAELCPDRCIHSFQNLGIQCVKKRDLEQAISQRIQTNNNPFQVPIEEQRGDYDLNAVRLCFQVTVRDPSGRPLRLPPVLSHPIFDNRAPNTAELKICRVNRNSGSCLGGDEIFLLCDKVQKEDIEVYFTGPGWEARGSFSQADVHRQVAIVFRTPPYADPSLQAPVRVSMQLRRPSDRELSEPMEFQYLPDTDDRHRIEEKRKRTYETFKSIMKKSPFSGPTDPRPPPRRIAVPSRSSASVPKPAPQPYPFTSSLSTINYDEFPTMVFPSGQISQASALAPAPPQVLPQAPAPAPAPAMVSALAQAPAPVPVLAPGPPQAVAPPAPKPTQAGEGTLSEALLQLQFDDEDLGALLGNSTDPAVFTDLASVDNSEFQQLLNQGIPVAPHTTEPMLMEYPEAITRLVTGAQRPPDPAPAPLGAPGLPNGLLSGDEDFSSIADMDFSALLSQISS

[14] = test system: L-428; test: Inhibition of NFkappaB p65 subunit expression in cytosolic fractions of human L428 cells after 2 hrs by Western method; type: functional, cell-based; in short: as §2
[15] = test system: L-428; test: Cytotoxicity against human L428 cells assessed as reduction in cell viability after 48 hrs by XTT assay; type: functional, cell-based; conditions: for IC50: L-428, 48 h
In short: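 L428 Hodgkin's lymphoma cells (RPMI 1640; lack IκBα, constitutive NF-κB), 3 x 10^4 per well in 200 µl, treated with graded concentrations for 48 h at 37 °C in triplicate. XTT added for 4 h at 37 °C, absorbance read at 450 nm. Control = 100% survival; mean and SD of three independent experiments.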

[16] = test system: L-428; test: Inhibition of RelB protein expression in nuclear fractions of human L428 cells at 10 to 40 ug/ml after 2 hrs by Western method; type: functional, cell-based; in short: as §2
[17] = test system: L-428; test: Inhibition of RelB protein expression in cytosolic fractions of human L428 cells at 10 to 40 ug/ml after 2 hrs by Western method; type: functional, cell-based; in short: as §2
[18] = test system: A549; test: Anti-migratory activity against human A549 cells assessed as reduction in wound closure at 5 ug/ml after 48 hrs by wound scratch assay; type: functional, cell-based
In short: (§4)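 A549 cells seeded in 6-well plates without compound; after monolayer formed (24 h), compound or DMSO vehicle added and monolayer scratched. Wound closure recorded after 48 h; concentrations 2-10 μg/ml. Representative of three independent experiments.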

[19] = test system: L-428; test: Inhibition of NFkappaB p50 subunit expression in cytosolic fractions of human L428 cells after 2 hrs by Western method; type: functional, cell-based; in short: as §2
[20] = test system: L-428; test: Inhibition of RelB protein expression in cytosolic fractions of human L428 cells at 5 to 30 ug/ml after 2 hrs by Western method; type: functional, cell-based; in short: as §2
[21] = test system: L-428; test: Inhibition of RelB protein expression in nuclear fractions of human L428 cells at 5 to 30 ug/ml after 2 hrs by Western method; type: functional, cell-based; in short: as §2
[22] = test system: A549; test: Anti-migratory activity against human A549 cells assessed as reduction in wound closure at 10 ug/ml after 48 hrs by wound scratch assay; type: functional, cell-based; in short: as §4
[23] = test system: L-428; test: Inhibition of NFkappaB p65 subunit expression in nuclear fractions of human L428 cells at 10 to 40 ug/ml after 2 hrs by Western method; type: functional, cell-based; in short: as §2
[24] = test system: L-428; test: Inhibition of NFkappaB p50 subunit expression in nuclear fractions of human L428 cells at 10 to 40 ug/ml after 2 hrs by Western method; type: functional, cell-based; in short: as §2
[25] = test system: L-428; test: Inhibition of NFkappaB p65 subunit expression in cytosolic fractions of human L428 cells at 10 to 40 ug/ml after 2 hrs by Western method; type: functional, cell-based; in short: as §2
[26] = test system: L-428; test: Inhibition of NFkappaB p50 subunit expression in cytosolic fractions of human L428 cells at 10 to 40 ug/ml after 2 hrs by Western method; type: functional, cell-based; in short: as §2

SMILES	inhibition [1]	inhibition [2] [%]	inhibition [3] [%]	inhibition [4] [%]	inhibition [5] [%]	inhibition [6] [%]	also measured
CN(C)c1ccc(/C=C/C=C/C=C/C(=O)N2CCCCC2)cc1	Dose-dependent effect	56.2	59.9	56.8	37.2	57.2	–
O=C(/C=C/C=C/C=C/c1ccc2c(c1)OCO2)N1CCCCC1	Dose-dependent effect	56.6	71.2	65.8	34	71	–
O=C(/C=C/C=C/c1ccc2c(c1)OCO2)N1CCCCC1	Dose-dependent effect	67.5	90.2	85.1	67.3	86.6	inhibition [7]: 90%; inhibition [8]: 75%
COc1cc(/C=C/C=C/C(=O)N2CCCCC2)cc(OC)c1OC	Dose-dependent effect	44.6	59.8	53.1	34.1	56.9	–
COc1ccc(/C=C/C=C/C(=O)N2CCCCC2)c(OC)c1OC	Dose-dependent effect	52.9	62.9	59.2	39.2	59.8	–
O=C(/C=C/C=C/c1ccc(OC2CCCC2)cc1)N1CCCCC1	Dose-dependent effect	61.7	72.2	63.2	57.6	69.7	–
CC(=O)Oc1ccc(/C=C/C=C/C(=O)N2CCCCC2)cc1	Dose-dependent effect	71.4	80.1	75.3	70.3	78.1	–
COc1ccc(/C=C/C=C/C(=O)N2CCCCC2)cc1	Dose-dependent effect	76.3	89.9	77.2	69.7	86.9	inhibition [9]: Dose-dependent effect; inhibition [10]: Dose-dependent effect; inhibition [11]: Dose-dependent effect; IC50 [12]: 63.2 µg/mL (≈ 233 µM); inhibition [13]: Dose-dependent effect; inhibition [14]: Dose-dependent effect; Activity [15]: Dose-dependent effect; IC50 [15]: 16.8 µg/mL (≈ 62.1 µM); inhibition [16]: inactive; inhibition [17]: inactive; Activity [18]: Active; inhibition [19]: Dose-dependent effect
O=C(/C=C/C=C/c1ccccc1)N1CCCCC1	Dose-dependent effect	73.9	88.2	82.2	71.9	85.9	inhibition [9]: Dose-dependent effect; inhibition [10]: Dose-dependent effect; inhibition [11]: Dose-dependent effect; IC50 [12]: 57.1 µg/mL (≈ 237 µM); inhibition [13]: Dose-dependent effect; inhibition [14]: Dose-dependent effect; Activity [15]: Dose-dependent effect; IC50 [15]: 43.2 µg/mL (≈ 179 µM); inhibition [20]: inactive; Activity [18]: Active; inhibition [21]: inactive; inhibition [19]: Dose-dependent effect
COc1ccc(/C=C/C=C/C(=O)N2CCCCC2)cc1OC	Dose-dependent effect	67.5	80.1	73.9	43.4	78.9	–
O=C(/C=C/C=C/c1ccc(O)cc1)N1CCCCC1	Dose-dependent effect	79.6	92.2	89.8	68.4	91.5	–
CN(C)c1ccc(/C=C/C=C/C(=O)N2CCCCC2)cc1	Dose-dependent effect	96.6	97.9	97.3	95.5	97.7	IC50 [12]: 69.1 µg/mL (≈ 243 µM); Activity [22]: Active; Activity [15]: Dose-dependent effect; IC50 [15]: 0.39 µg/mL (≈ 1.37 µM); inhibition [23]: inactive; inhibition [16]: inactive; inhibition [24]: inactive; inhibition [17]: inactive; inhibition [25]: inactive; inhibition [26]: inactive
COc1ccc(/C=C/C=C/C=C/C(=O)N2CCCCC2)cc1	Dose-dependent effect	34	51.8	44.8	26.4	50.7	–
